High-throughput results from PubChem.
TNF necrop inh: inhibitors of TNF-alpha induced necroptosis in Jurkat FADD-/- cells; Jurkat FADD-/- TNF necroptosis rescue, ATP luminescence, 24 h; 0 = TNF only, 100 = no-TNF cells; activation (protection from cell death), % at 10 µM; AID 463075; actives 0.068% (n = 220,000);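 active = activation, meaning protection from cell death, of at least 50% relative to plate controls; inactive = activation below 50%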;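 note: necroptosis triggered by 40 ng/mL TNF-alpha added together with compound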
Tb hexokinase: blocks Trypanosoma brucei hexokinase 1 activity; recombinant TbHK1, G6PDH-coupled NADH A340; inhibition, % at 10 µM; actives 0.11% (n = 220,000);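 active = inhibition of 50% or more in the single-dose primary screen; inactive = inhibition below 50%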
Lipid droplet: modulators of hepatic lipid droplet formation; AML12 mouse hepatocytes, oleate lipid droplets, BODIPY imaging; inhibition, % at 6.5 µM; actives 0.4% (n = 240,000); AID 1656;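 active = lipid droplet intensity inhibited by at least 50%, with more than 500 cells counted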
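Assay system: AML12 mouse liver cells | Compound dosing: One dose, 6.5 µM compound | Read-out basis: Droplet intensity reduction, % inhibition | Measured by: Fluorescence imaging, 20x objective, two fields per well | Schedule: Overnight treatment with compound plus oleate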
PfM18AAP inh: blocks P. falciparum M18 aspartyl aminopeptidase; recombinant PfM18AAP, H-Glu-NHMec fluorogenic cleavage; inhibition, % at 7.35 µM; actives 1.2% (n = 290,000); AID 1822;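 active = inhibition above the campaign mean inhibition over all tested compounds plus 3 SD, cut at about 28% in these data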;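 note: 0% = plate median of test compound wells and 100% = 2 mM ZnCl2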
RBBP9 inhibitor: human RBBP9 hydrolase inhibition | O75884 | recombinant RBBP9, FP-Rh probe fluorescence polarization | inhibition, % at 7.94 µM | actives 0.2% (n = 220,000);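 active = inhibition above the campaign mean of all tested compounds plus 3 SD, cut at about 14% in these data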;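 note: plate controls were DMSO wells with RBBP9 for no effect and wells lacking RBBP9 protein for full effect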
Target sequence (O75884 whole entry, looked up): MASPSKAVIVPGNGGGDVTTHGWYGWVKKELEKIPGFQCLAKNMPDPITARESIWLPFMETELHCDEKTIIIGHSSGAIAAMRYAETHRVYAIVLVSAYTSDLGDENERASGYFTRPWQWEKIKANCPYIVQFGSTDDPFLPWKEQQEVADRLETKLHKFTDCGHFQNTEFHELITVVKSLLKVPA
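System: RBBP9 protein / Quantity: 2.5 µM RBBP9 dispensing solution, before mixing / Also added: Serine-hydrolase probe FP-Rh, 375 nM pre-mixing / Dosing: 7.94 µM single dose, 0.794% DMSO / Timing: enzyme-compound preincubation 30 min, then probe labeling 45 min, 25 °C / Signal: FP readout at 525/598 nm / Controls: DMSO-treated enzyme wells and wells lacking RBBP9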
L929 necroptosis: L929 zVAD cell death inhibition; viability rescue, % at 10 µM; L929 zVAD necroptosis rescue, ATP luminescence, 24 h; with zVAD 60 µM; actives 0.38% (n = 220,000);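 active = activation, scaled between plate controls, above about 75%, limit read from the data; inactive = activation under that limit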;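 note: 0% = zVAD with DMSO and 100% = DMSO alone without zVAD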
Numbers without * were called inactive. Only some compounds are listed: those with a hit (about 2% of all), similar ones and a draw of the others.

Results for c1ccc(C[n+]2csc3ccccc32)cc1 ?
TNF necrop inh: -11; Tb hexokinase: 2; PfM18AAP inh: 30*; RBBP9 inhibitor: -16; L929 necroptosis: 0

What do the screens show for `CCCC(C(=O)O)n1c(O)c(C=C2N=c3ccccc3=N2)sc1=S` (stereo unspecified)?
TNF necrop inh: -1; Tb hexokinase: -24; Lipid droplet: 10; PfM18AAP inh: 30*; RBBP9 inhibitor: -1; L929 necroptosis: 0

What do the screens show for `COC(=O)c1cc(N=CC2=C(O)CC(C)(C)CC2=O)cc(C(=O)OC)c1`?
TNF necrop inh: -3; Tb hexokinase: -9; Lipid droplet: 14; PfM18AAP inh: 30*; RBBP9 inhibitor: -3; L929 necroptosis: 0

Results for CCn1c(=O)n(CC)c2cc(N3CCCC3)c(NC(=O)c3cc(Cl)ccc3OC)cc21 ?
Lipid droplet: -7; PfM18AAP inh: 4

How did CCCCn1[nH]c(-c2ccccc2)cc1=O do in these assays?
TNF necrop inh: 2; Tb hexokinase: 2; Lipid droplet: -2; PfM18AAP inh: 30*; RBBP9 inhibitor: -8; L929 necroptosis: 1

What do the screens show for `Cc1cc(NC(=O)Cc2ccsc2)ccc1Br`?
Lipid droplet: 7; PfM18AAP inh: -2

Results for CCOC(=O)/C(C#N)=C1\CCCN1CC(N)=S ?
TNF necrop inh: 1; Tb hexokinase: 6; Lipid droplet: 7; PfM18AAP inh: 31*; RBBP9 inhibitor: 5; L929 necroptosis: 1

How did Cc1nc(N/N=C/c2cccc(F)c2)cc(N2CCOCC2)n1 do in these assays?
Lipid droplet: 46; PfM18AAP inh: 3

How did C=CCc1cccc(/C=N/NC(=O)C[n+]2ccccc2)c1O do in these assays?
Lipid droplet: 4; PfM18AAP inh: 29*

How did Cc1ccc(NC(=O)Cc2nnc(SCC(=O)c3ccc(Br)cc3)n2C)cc1 do in these assays?
TNF necrop inh: -2; Tb hexokinase: 0; Lipid droplet: 14; PfM18AAP inh: 5; RBBP9 inhibitor: -1; L929 necroptosis: 2

Results for Cc1cc(C)c(S(=O)(=O)NCc2cccnc2)c(C)c1 ?
Lipid droplet: -4; PfM18AAP inh: 13

How did Oc1ccc(Br)cc1/C=N/n1c(COc2ccccc2)n[nH]c1=S do in these assays?
Lipid droplet: 7; PfM18AAP inh: 17

What do the screens show for `COc1ccc(C(=S)N2CCCCCC2)cc1`?
TNF necrop inh: 4; Tb hexokinase: 1; Lipid droplet: 2; PfM18AAP inh: 4; RBBP9 inhibitor: 3; L929 necroptosis: 0

How did COc1ccc(OC)c(C2CC(=O)N3CN(c4ccccc4)CSC3=C2C#N)c1 (stereo unspecified) do in these assays?
TNF necrop inh: -1; Tb hexokinase: -23; PfM18AAP inh: 25; RBBP9 inhibitor: -7; L929 necroptosis: 1

How did N#CCCN1CCN(S(=O)(=O)c2ccc(S(=O)(=O)NC3CCCC3)cc2)CC1 do in these assays?
TNF necrop inh: 2; Tb hexokinase: -6; Lipid droplet: -22; PfM18AAP inh: -3; RBBP9 inhibitor: 7; L929 necroptosis: 0

What do the screens show for `CN(C)c1ccc(NC(=O)C2C3C=CC(C3)C2C(=O)O)cc1` (stereo unspecified)?
Lipid droplet: -16; PfM18AAP inh: 55*

Results for O=C(Cc1cccs1)NNC(=S)NC(=O)c1ccccc1 ?
TNF necrop inh: 0; Tb hexokinase: 18; Lipid droplet: -4; PfM18AAP inh: 35*; RBBP9 inhibitor: -3; L929 necroptosis: 1

Results for O=C(Nc1ccccc1)c1ccc(S(=O)(=O)NCc2ccco2)cc1 ?
TNF necrop inh: 1; Tb hexokinase: 6; Lipid droplet: 25; PfM18AAP inh: 6; RBBP9 inhibitor: -8; L929 necroptosis: 0

How did O=S(=O)(c1ccc(N2CCCC2)nc1)N1CCCC1 do in these assays?
TNF necrop inh: 0; Tb hexokinase: -5; Lipid droplet: -13; PfM18AAP inh: -4; RBBP9 inhibitor: -3; L929 necroptosis: 3

Results for Cc1cccc(C(=O)NC(=S)Nc2ccccc2C(=O)O)c1 ?
TNF necrop inh: 1; Tb hexokinase: -10; Lipid droplet: -2; PfM18AAP inh: 4; RBBP9 inhibitor: -1; L929 necroptosis: 1

Results for O=C(c1ccco1)N1CCN(CC(=O)N2CCCc3c2c(=O)oc2ccc(O)cc32)CC1 ?
TNF necrop inh: 0; Tb hexokinase: -13; Lipid droplet: 11; PfM18AAP inh: 11; RBBP9 inhibitor: -4; L929 necroptosis: 1

What do the screens show for `Cc1cc(C)n2nc(SCC(=O)Nc3ccccc3)nc2n1`?
TNF necrop inh: 2; Tb hexokinase: 0; Lipid droplet: 5; PfM18AAP inh: -16; RBBP9 inhibitor: -1; L929 necroptosis: -1

Results for COc1ccc(-c2nc(NC(=O)c3ccc(OCC(=O)N4CCOCC4)c(OC)c3)sc2C)cc1 ?
TNF necrop inh: 4; Tb hexokinase: 1; Lipid droplet: 96*; PfM18AAP inh: 0; RBBP9 inhibitor: -2; L929 necroptosis: 0

How did CC1CCN(C2=C(NS(=O)(=O)c3ccccc3)C(=O)c3ccccc3C2=O)CC1 do in these assays?
TNF necrop inh: -8; Tb hexokinase: -13; Lipid droplet: 35; PfM18AAP inh: 3; RBBP9 inhibitor: -10; L929 necroptosis: -1

What do the screens show for `O=S(=O)(Nc1ccc(O)c(NS(=O)(=O)c2ccccc2)c1)c1ccccc1`?
Lipid droplet: 5; PfM18AAP inh: 68*

What do the screens show for `O=c1/c(=C/c2ccc([N+](=O)[O-])cc2)sc2n1CCCN=2`?
TNF necrop inh: -3; Tb hexokinase: -21; PfM18AAP inh: 28*; RBBP9 inhibitor: -4; L929 necroptosis: 0

How did Cc1nn(C(C)C(=O)NCCc2ccco2)c(=O)c2nn(-c3ccccc3)c(C)c12 (stereo unspecified) do in these assays?
Lipid droplet: -6; PfM18AAP inh: 3

Results for C=CCOc1ccc(/C=C2/C(=O)ON=C2C)cc1OC ?
Lipid droplet: -12; PfM18AAP inh: 30*

How did COc1cccc(/C=N/n2c(COc3ccccc3)n[nH]c2=S)c1OC do in these assays?
Lipid droplet: -9; PfM18AAP inh: 32*

How did Cc1cccc(C)c1N1CCN(C(=O)Cn2cncn2)CC1 do in these assays?
TNF necrop inh: 1; Tb hexokinase: -2; Lipid droplet: 1; PfM18AAP inh: 20; RBBP9 inhibitor: -3; L929 necroptosis: 3
